Reference: ChEMBL document CHEMBL1255376, “Comparative surveillance study of telavancin activity against recently collected gram-positive clinical isolates from across the United States” (2008)
In brackets after ≈: the same amount, converted by molar mass.

Key:
Format in all cases: functional
[1] = Antibacterial activity against Streptococcus sp. Group G clinical isolate by broth microdilution method
In short: (§1)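 MIC by CLSI broth microdilution in frozen microtiter trays holding serial dilutions of each agent, prepared from standard laboratory powders. E. faecalis ATCC 29212 and ATCC 51299, S. aureus ATCC 29213 and S. pneumoniae ATCC 49619 run in parallel as quality-control strains. Comparator susceptibility interpreted with CLSI breakpoints.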

[2] = test system: Streptococcus sanguinis; assay: Antibacterial activity against Streptococcus sanguinis clinical isolate by broth microdilution method; in short: as §1
[3] = test system: Streptococcus agalactiae; assay: Antibacterial activity against Streptococcus agalactiae clinical isolate by broth microdilution method; in short: as §1
[4] = test system: Streptococcus oralis; assay: Antibacterial activity against Streptococcus oralis clinical isolate by broth microdilution method; in short: as §1
[5] = Antibacterial activity against Streptococcus sp. Group C clinical isolate by broth microdilution method; in short: as §1
[6] = test system: Streptococcus intermedius; assay: Antibacterial activity against Streptococcus intermedius clinical isolate by broth microdilution method; in short: as §1
[7] = test system: Streptococcus mitis; assay: Antibacterial activity against Streptococcus mitis clinical isolate by broth microdilution method; in short: as §1
[8] = test system: Streptococcus constellatus; assay: Antibacterial activity against Streptococcus constellatus clinical isolate by broth microdilution method; in short: as §1
[9] = test system: Streptococcus sp.; assay: Antibacterial activity against Streptococcus sp. Group F clinical isolate by broth microdilution method
In short: (§2)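 MIC by CLSI broth microdilution in frozen microtiter trays holding serial dilutions of each agent, prepared from standard laboratory powders. Comparator susceptibility interpreted with CLSI breakpoints.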

[10] = test system: Streptococcus pyogenes; assay: Antibacterial activity against Streptococcus pyogenes clinical isolate by broth microdilution method; in short: as §1
[11] = test system: Streptococcus equinus; assay: Antibacterial activity against Streptococcus bovis clinical isolate by broth microdilution method; in short: as §1
[12] = test system: Streptococcus sp.; assay: Antibacterial activity against Streptococcus sp. clinical isolate by broth microdilution method; in short: as §2
[13] = test system: Streptococcus pneumoniae; assay: Antibacterial activity against penicillin susceptible Streptococcus pneumoniae clinical isolate by broth microdilution method
In short: (§3)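 MICs by CLSI broth microdilution in frozen trays pre-loaded with serial dilutions of each agent. Quality-control strains run in parallel: E. faecalis ATCC 29212 and ATCC 51299, S. aureus ATCC 29213, S. pneumoniae ATCC 49619. Comparator susceptibility categories follow CLSI breakpoints. Methicillin resistance in staphylococci assigned from the oxacillin MIC.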

[14] = test system: Staphylococcus aureus; assay: Antibacterial activity against methicillin-susceptible Staphylococcus aureus clinical isolate by broth microdilution method; in short: as §3
[15] = test system: Staphylococcus aureus; assay: Antibacterial activity against methicillin-resistant Staphylococcus aureus clinical isolate by broth microdilution method; in short: as §3

CC1(C)S[C@@H]2[C@H](NC(=O)Cc3ccccc3)C(=O)N2[C@H]1C(=O)O [PENICILLIN G]
MIC [1]: ≤ 0.06 µg/mL
MIC50 [1]: ≤ 0.06 µg/mL
MIC90 [1]: ≤ 0.06 µg/mL
MIC [2]: ≤ 0.06 µg/mL
MIC50 [2]: ≤ 0.06 µg/mL
MIC90 [2]: 1 µg/mL (≈ 2.99 µM)
MIC [3]: ≤ 0.06 µg/mL
MIC50 [3]: ≤ 0.06 µg/mL
MIC90 [3]: ≤ 0.06 µg/mL
MIC [4]: ≤ 0.06 µg/mL
MIC50 [4]: ≤ 0.06 µg/mL
MIC90 [4]: 1 µg/mL (≈ 2.99 µM)
MIC [5]: ≤ 0.06 µg/mL
MIC50 [5]: ≤ 0.06 µg/mL
MIC90 [5]: ≤ 0.06 µg/mL
MIC [6]: ≤ 0.06 µg/mL
MIC50 [6]: ≤ 0.06 µg/mL
MIC90 [6]: 1 µg/mL (≈ 2.99 µM)
MIC [7]: ≤ 0.06 µg/mL
MIC50 [7]: ≤ 0.06 µg/mL
MIC90 [7]: 1 µg/mL (≈ 2.99 µM)
MIC [8]: ≤ 0.06 µg/mL
MIC50 [8]: ≤ 0.06 µg/mL
MIC90 [8]: 1 µg/mL (≈ 2.99 µM)
MIC [9]: ≤ 0.06 µg/mL
MIC50 [9]: ≤ 0.06 µg/mL
MIC90 [9]: ≤ 0.06 µg/mL
MIC [10]: ≤ 0.06 µg/mL
MIC50 [10]: ≤ 0.06 µg/mL
MIC90 [10]: ≤ 0.06 µg/mL
MIC [11]: ≤ 0.06 µg/mL
MIC50 [11]: ≤ 0.06 µg/mL
MIC90 [11]: 1 µg/mL (≈ 2.99 µM)
MIC [12]: ≤ 0.06 µg/mL
MIC50 [12]: ≤ 0.06 µg/mL
MIC90 [12]: 1 µg/mL (≈ 2.99 µM)
MIC [13]: ≤ 0.06 µg/mL
MIC50 [13]: ≤ 0.06 µg/mL
MIC90 [13]: ≤ 0.06 µg/mL

GENTAMICIN
MIC50 [14]: 0.25 µg/mL
MIC90 [14]: 0.5 µg/mL
MIC50 [15]: 0.5 µg/mL
MIC90 [15]: 2 µg/mL
